{"source": "ChEMBL document CHEMBL4765336", "about": "“Discovery of coumarin derivatives as potent and selective cyclin-dependent kinase 9 (CDK9) inhibitors with high antitumour activity” (Eur J Med Chem, 2020)", "key": {"[1]": {"test": "Toxicity in BALB/c nude mouse xenografted with human MV4-11 cells assessed as mortality at 40 mg/kg, iv administered once daily for 21 days and measured 2 or 3 times per week", "format": "organism-based", "conditions": "in vivo, 504 h, time 21 day", "in_short": "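Female BALB/c nude mice, six weeks old, with subcutaneous right-flank MV4-11 xenografts (5 million cells in PBS mixed 1:1 with Matrigel). Daily intravenous dosing started at tumour size 150–200 mm³, 6 mice per group, for 21 consecutive days. Vehicle was dimethylacetamide 20%/polyoxyethylated castor oil 40%/anhydrous ethanol 40%. Body weight was recorded two or three times weekly, and mortality was monitored throughout treatment.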"}, "[2]": {"test": "Metabolic stability in human liver microsomes assessed as intrinsic clearance at 1 uM incubated up to 60 mins in presence of NADPH by LC-MS/MS analysis", "format": "ADME, Microsome", "conditions": "read-out: CLH", "in_short": "(§1)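 Liver microsomes (0.5 mg/mL) incubated at 37 °C with compound at 1.0 μM final, 3 mM MgCl2 and 1 mM NADPH in 100 mM PBS pH 7.4. Samples taken at 0, 5, 15, 30, 60 min; remaining parent measured by LC-MS/MS. k = −slope, T1/2 = 0.693/k, CLint = k/microsomal protein concentration. Midazolam served as control.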"}, "[3]": {"test": "Metabolic stability in human liver microsomes assessed as half life at 1 uM incubated up to 60 mins in presence of NADPH by LC-MS/MS analysis", "format": "ADME, Microsome", "in_short": "as §1"}, "[4]": {"test": "Clearance in ICR mouse at 2 mg/kg, iv measured up to 24 hrs by LC-MS/MS analysis", "format": "ADME, organism-based", "conditions": "in vivo", "in_short": "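Male ICR mice (25.1–28.8 g, n=9), fasted 12 h, given a single i.v. dose of 2.0 mg/kg at 0.4 mg/mL in DMSO/PEG200/saline (1:1:3). Blood sampled at 0, 0.083, 0.25, 0.5, 1, 2, 4, 8, 24 h. Plasma ACN-precipitated and quantified by LC-MS/MS. Parameters derived from composite mean plasma concentration-time data.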"}, "CDK3/Cyclin E": {"target": "CDK3/Cyclin E (Homo sapiens, UniProt Q00526)", "sequence (P24864 whole entry)": "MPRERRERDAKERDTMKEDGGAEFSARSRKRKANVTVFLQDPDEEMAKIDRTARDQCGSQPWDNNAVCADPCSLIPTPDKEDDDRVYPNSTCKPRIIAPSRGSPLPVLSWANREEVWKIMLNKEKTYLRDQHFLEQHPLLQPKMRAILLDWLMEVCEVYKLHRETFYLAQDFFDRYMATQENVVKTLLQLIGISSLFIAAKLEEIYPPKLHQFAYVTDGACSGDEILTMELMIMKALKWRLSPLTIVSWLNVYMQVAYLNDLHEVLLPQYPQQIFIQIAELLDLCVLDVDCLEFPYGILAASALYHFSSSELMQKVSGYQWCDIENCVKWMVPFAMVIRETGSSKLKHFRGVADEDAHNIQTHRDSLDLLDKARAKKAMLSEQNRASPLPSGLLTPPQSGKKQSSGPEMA", "sequence (Q00526 whole entry)": "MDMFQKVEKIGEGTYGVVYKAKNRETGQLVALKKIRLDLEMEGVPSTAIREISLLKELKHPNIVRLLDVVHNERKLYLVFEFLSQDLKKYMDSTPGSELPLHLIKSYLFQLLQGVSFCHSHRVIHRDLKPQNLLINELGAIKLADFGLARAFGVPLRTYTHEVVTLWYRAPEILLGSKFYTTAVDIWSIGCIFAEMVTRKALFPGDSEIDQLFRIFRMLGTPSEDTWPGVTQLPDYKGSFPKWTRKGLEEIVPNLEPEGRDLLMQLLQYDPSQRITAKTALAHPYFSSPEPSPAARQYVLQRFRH", "test": "Inhibition of CDK3/Cyclin E (unknown origin) preincubated for 20 mins followed by ATP addition and measured after 120 mins in presence of [33P-gamma] ATP by hotspot kinase assay", "format": "protein-complex assay", "in_short": "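Radiometric filter-binding assay: kinase and substrate in 20 mM Hepes pH 7.5, 10 mM MgCl2, 1 mM EGTA, 0.02% Brij35, 0.02 mg/mL BSA, 0.1 mM Na3VO4, 2 mM DTT, 1% DMSO. Compound (top 1/10/27 μM, 3-fold serial dilutions) preincubated 20 min at 25 °C. ATP plus [γ-33P]ATP added to 10 μM final, reacted 120 min at 25 °C. IC50 from curve fit, duplicate mean.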"}}, "data": [{"smiles": "COc1cc(F)ccc1-c1nc(Nc2ccc3c(N4CCOCC4)c(C(C)=O)c(=O)oc3c2)ncc1F", "values": [{"measurement": "Activity", "setting": "[1]", "result": "Non-Toxic"}, {"measurement": "microsomal CLint at 1 µM", "setting": "[2]", "result": 38.8, "unit": "µL/min/mg"}, {"measurement": "half-life at 1 µM", "setting": "[3]", "result": 35.7, "unit": "min"}, {"measurement": "clearance", "setting": "[4]", "result": 59.3, "unit": "mL/min/kg"}, {"measurement": "IC50", "setting": "CDK3/Cyclin E", "result": 1510, "unit": "nM"}]}]}
